Screening results deposited in PubChem by Sanford-Burnham Center for Chemical Genomics.
Only some compounds are listed: those with a hit (about 0.72% of all), similar ones and a draw of the others.
bIAP inhibitor: intestinal alkaline phosphatase (bovine) inhibition; inhibition, % at 20 µM; purified bovine IAP, CDP-star luminescence, 30 min; 190,000 tested, under 10 active;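 active = over 50% inhibition of intestinal alkaline phosphatase at 20 µM in the single-dose screen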
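Assay system: bovine IAP enzyme; medium: DEA buffer 100 mM, pH 9.8, with MgCl2 1.0 mM, ZnCl2 0.02 mM; doses: 20 µM single dose; incubation: enzyme reaction for 30 min at room temperature; detection: CDP-star luminescence signal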
bIAP act: increases bovine intestinal alkaline phosphatase activity; purified bovine IAP, CDP-star luminescence, 30 min; hits give high values; fold of DMSO-control signal, blank-subtracted; AID 1016; 0.17% of 200,000 active; activation factor at 20 µM;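 active = activation factor of 2 or more at 20 µM, a signal rise over negative controls twice the positive control's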
hIAP act: increases human intestinal alkaline phosphatase activity | P09923 | purified human IAP, CDP-Star luminescence, 30 min; hits give high values; 1 = vehicle-only enzyme, 0 = enzyme-free background | activation factor at 10 µM | 0.16% of 330,000 active;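 active = activation factor of the enzyme at least 2-fold when tested at 20 µM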
Target sequence (P09923 whole entry, looked up): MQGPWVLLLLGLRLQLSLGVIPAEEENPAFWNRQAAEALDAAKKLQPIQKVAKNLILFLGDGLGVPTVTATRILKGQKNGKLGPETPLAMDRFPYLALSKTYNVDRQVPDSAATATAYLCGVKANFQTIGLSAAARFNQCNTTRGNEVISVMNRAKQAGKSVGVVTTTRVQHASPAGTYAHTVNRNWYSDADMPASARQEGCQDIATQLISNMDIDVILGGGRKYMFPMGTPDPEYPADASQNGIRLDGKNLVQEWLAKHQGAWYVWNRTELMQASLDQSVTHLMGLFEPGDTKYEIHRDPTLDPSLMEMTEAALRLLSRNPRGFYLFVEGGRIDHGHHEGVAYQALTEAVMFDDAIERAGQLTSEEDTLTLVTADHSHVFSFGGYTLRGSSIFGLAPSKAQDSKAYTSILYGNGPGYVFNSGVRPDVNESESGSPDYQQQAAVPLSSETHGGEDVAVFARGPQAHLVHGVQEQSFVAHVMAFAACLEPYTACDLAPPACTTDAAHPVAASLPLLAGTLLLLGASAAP
mIAP activ: increases mouse intestinal alkaline phosphatase activity; activation factor at 10 µM; muIAP, CDP-Star luminescence, 30 min; hits give high values; 1 = vehicle-only enzyme signal, 0 = enzyme-free wells; 0.24% of 330,000 active;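 active = activation factor of at least 2 at 20 µM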
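Assay system: mouse IAP enzyme; Reagent: CDP-Star chemiluminescent phosphatase substrate; Compound: DMSO-dissolved test compounds; Incubation: 30 min, room temperature; Technique: luminescence from enzymatic CDP-Star hydrolysis; Controls: DMSO-only wells and no-enzyme negative control.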
hIAP inh: blocks human intestinal alkaline phosphatase. purified IAP, CDP-Star luminescence, 30 min. inhibition, % at 10 µM. 0.12% of 330,000 active;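 active = inhibition reaching a set limit with compound at 10 µM in the primary screen, cut at about 35% in these data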;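 also: plate controls were DMSO wells with enzyme for no effect and no-enzyme buffer wells for full effect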
mIAP block: mouse IAP inhibition | purified mouse IAP, CDP-Star luminescence, 30 min | inhibition, % at 10 µM | AID 2806 | 0.2% of 330,000 active;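 active = inhibition of at least 40% at 10 µM in the primary screen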;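 also: plate controls were DMSO with enzyme for no effect and no enzyme wells for full effect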
* hit, by the source's call; i = inactive; · = no result shown.

SMILES	bIAP inhibitor	bIAP act	hIAP act	mIAP activ	hIAP inh	mIAP block
COc1ccc(NC(=O)Nc2ccc3c(c2)C(=O)N([C@H](C)CO)C[C@H](C)[C@@H](CN(C)C(=O)Nc2ccc(OC)cc2)O3)cc1	·	·	0.98	2.3*	2	-134
CCOC(=O)c1ccn(CSc2c(F)c(F)cc(F)c2F)n1	·	·	0.91	0.97	9	3
Cc1ccc(NC(=O)CSc2nc3nn(-c4ccccc4)c(=O)c-3c3n2CCCCC3)cc1F	·	·	1	0.89	-2	11
COc1ccc(CNC(=O)Nc2cccc3ccccc23)cc1	-21	1.2	0.95	2.1*	5	-106
CC1CC(C(=O)Nc2ccccc2)C(=O)O1 (stereo not drawn)	·	·	0.98	1.1	2	-10
Cc1ccc(NC(=O)N/C=C/c2ccc(Cl)cc2)cc1	·	0.5	1.2	2.3*	-24	-131
COc1cc(CNCCc2c[nH]c3ccccc23)ccc1OCc1ccc(F)cc1	-187	2.9*	0.85	0.93	15	7
COc1cccc(CNS(=O)(=O)c2cc3c4c(c2)CCN4C(=O)CC3)c1	·	·	1.1	1	-8	-5
CCCN1C=CC(=C/C=C(\C#N)C(=O)OCC)C=C1	49	0.5	0.63	0.74	37*	26
CC(Sc1nnc(C2CC2)n1-c1ccccc1)C(=O)N1CCCC1 (stereo not drawn)	·	·	0.95	1	5	-2
CC12CCC(=O)N1C(C(=O)NNC(=O)c1ccccc1Cl)CS2 (stereo not drawn)	·	·	1	0.99	0	1
Cc1ccc(S(=O)(=O)Nc2ccc(NC(=O)Nc3cccc(C(F)(F)F)c3)cc2)cc1	13	0.9	1.1	2.6*	-9	-161
O=C(CCCc1ccccc1)Nc1ccnn1C1CCN(Cc2ccccc2F)CC1	·	·	1.9	1.4	-89	-39
O=C(CC(c1cccs1)S(=O)(=O)c1ccccc1)c1ccc(F)cc1 (stereo not drawn)	12	0.9	0.87	0.96	13	4
COc1cc(C2c3c(oc4ccc(Cl)cc4c3=O)C(=O)N2Cc2ccco2)cc(OC)c1OC (stereo not drawn)	-164	2.6*	·	·	·	·
Cc1cc(C)c(NC(=S)NC(NC(=O)c2ccccc2)C(Cl)(Cl)Cl)c(C)c1 (stereo not drawn)	8	0.9	0.99	2.5*	1	-152
Cc1cc(-c2ccco2)n(-c2ccccc2)n1	-9	1.1	0.93	0.97	7	3
O=[N+]([O-])c1cc(-c2ncccn2)cs1	-146	2.5*	1	0.97	-1	3
O=C(CCC1CCCCC1)Nc1nccs1	16	0.8	1.1	0.96	-9	4
Cn1nc(-c2ccccc2)c2ncc(C(F)(F)F)cc21	-10	1.1	1.1	0.96	-8	4
COc1ccc(CCNC(=S)NCc2ccc(Cl)c(Cl)c2)cc1OC	-6	1.1	1.2	2*	-17	-104
Cc1ccc(C)c(C(C)NC(=S)NCc2ccc(F)cc2)c1 (stereo not drawn)	·	·	0.92	2.2*	8	-117
CC(=O)OCCCNc1cc(SCc2ccco2)c2nonc2c1[N+](=O)[O-]	15	0.9	1	0.5	-4	50*
COc1ccc(C[C@H]2CN3C(=NC[C@@H]3Cc3ccccc3)N2CCNC(=O)CCC2CCCCC2)cc1	-105	2.1*	0.91	0.99	9	1
Cc1c(C)n(Cc2ccccc2)c2ccc(C(=O)O)cc12	·	·	0.98	0.98	2	2
SMILES	bIAP inhibitor	bIAP act	hIAP act	mIAP activ	hIAP inh	mIAP block
O=C(COC(=O)c1cc(S(=O)(=O)N2CCOCC2)ccc1O)Nc1ccc2c(c1)OCO2	·	·	0.96	0.99	4	1
COc1ccc(NC(=O)c2ccc3c(=O)n(Cc4ccco4)c(=S)[nH]c3c2)c(OC)c1	-12	1.1	1.1	0.55	-13	45*
O=C(CN1C(=O)NC2(CCCCC2)C1=O)N1CCN(S(=O)(=O)/C=C/c2ccccc2)CC1	·	·	1.1	0.98	-12	2
N/C(=N\OC(=O)c1ccc([N+](=O)[O-])cc1)c1cccnc1	6	0.9	0.98	1	2	-4
C=CCn1c2ccccc2c2nnc(SCCCn3c(=O)[nH]c4ccccc43)nc21	-99	2*	·	·	·	·
Fc1ccc(N2CCN(Cc3c[nH]c4ccccc34)CC2)cc1	·	·	0.62	1	38*	-1
C[C@H](CO)N1C[C@H](C)[C@@H](CN(C)C(=O)Nc2ccc3c(c2)OCO3)Oc2ccc(NC(=O)NC3CCCCC3)cc2C1=O	·	·	0.96	2.3*	4	-129
CSc1cccc(NC(=O)Nc2nc3c(C)cccc3s2)c1	·	·	1.2	2.1*	-20	-115
Cc1cc(C)nc(/N=C(\N)Nc2ccc(-c3ccccc3)cc2)n1	-267	3.7*	1.3	1.5	-34	-50
O=C(Nc1cccc(Cl)c1)Nc1cc(S(=O)(=O)N2CCOCC2)ccc1N1CCCC1	-2	1	1.2	3.7*	-18	-272
C#CCOCCOCCOCCNc1nc(N2CCN(C(=O)CCCCCCCCCCNC(=O)[C@@H](CCSC)n3cc(CCO)nn3)CC2)nc(N2CCN(C(=O)CCCCCCCCCCNC(=O)[C@H](CCSC)n3cc(CCO)nn3)CC2)n1	·	·	0.88	2.6*	12	-164
CCCCN1C(=O)C2(NNc3ccccc3O2)c2ccccc21 (stereo not drawn)	-169	2.7*	0.76	0.95	24	5
C[C@]12C=CC(=O)C=C1CC[C@@H]1C2C(O)C[C@@]2(C)C1CC[C@]2(O)C(=O)COC(=O)CCC(=O)NC(CC(=O)O)C(=O)O (stereo partly drawn)	·	·	1	0.94	-2	6
Cc1ccc(S(=O)(=O)N2CCN(CC(=O)NC3CCCc4ccccc43)CC2)c(C)c1 (stereo not drawn)	i	56*	1	1.3	-3	-27
Cc1ccc(N=Cc2c(O)c3ccccc3oc2=O)c(C)c1	·	·	0.86	0.54	14	46*
COc1ccc(Cl)cc1NC(=O)CN1CCC(n2nnc3cc(C)ccc32)CC1	-435	5.3*	0.91	1.2	9	-15
O=C(N/N=C/c1cc(Br)cc(Br)c1O)c1cccc(S(=O)(=O)N2CCOCC2)c1	·	·	1.5	0.59	-47	41*
CCOc1cc(C(=O)Nc2ccc(C(=O)NCCN(CC)CC)cc2)ccc1OCC(=O)N1CCOCC1	·	·	0.86	0.94	14	6
CCC(=O)Nc1ccc2c(c1)ncn2-c1ccc(C)cc1	11	0.9	1	0.95	-4	5
CC(C(=O)Nc1cccnc1)n1cc([N+](=O)[O-])cn1 (stereo not drawn)	10	0.9	1	0.94	-3	6
CCc1ccc(C(C)NC(=S)NC2CCCCC2)cc1 (stereo not drawn)	·	·	0.92	1.2	8	-25
CCNc1nc(NCC)nc(N(C)/N=C/c2ccco2)n1	·	·	1	1	-4	0
